The values below come from ChEMBL document CHEMBL1137994, “Bis[3-(4'-substituted phenyl)prop-2-ene]disulfides as a new class of antihyperlipidemic compounds” (2004).

Assay [1] has as its target T1, 3-hydroxy-3-methylglutaryl-coenzyme A reductase (Rattus norvegicus) (UniProt P51639).
T1 sequence (whole entry): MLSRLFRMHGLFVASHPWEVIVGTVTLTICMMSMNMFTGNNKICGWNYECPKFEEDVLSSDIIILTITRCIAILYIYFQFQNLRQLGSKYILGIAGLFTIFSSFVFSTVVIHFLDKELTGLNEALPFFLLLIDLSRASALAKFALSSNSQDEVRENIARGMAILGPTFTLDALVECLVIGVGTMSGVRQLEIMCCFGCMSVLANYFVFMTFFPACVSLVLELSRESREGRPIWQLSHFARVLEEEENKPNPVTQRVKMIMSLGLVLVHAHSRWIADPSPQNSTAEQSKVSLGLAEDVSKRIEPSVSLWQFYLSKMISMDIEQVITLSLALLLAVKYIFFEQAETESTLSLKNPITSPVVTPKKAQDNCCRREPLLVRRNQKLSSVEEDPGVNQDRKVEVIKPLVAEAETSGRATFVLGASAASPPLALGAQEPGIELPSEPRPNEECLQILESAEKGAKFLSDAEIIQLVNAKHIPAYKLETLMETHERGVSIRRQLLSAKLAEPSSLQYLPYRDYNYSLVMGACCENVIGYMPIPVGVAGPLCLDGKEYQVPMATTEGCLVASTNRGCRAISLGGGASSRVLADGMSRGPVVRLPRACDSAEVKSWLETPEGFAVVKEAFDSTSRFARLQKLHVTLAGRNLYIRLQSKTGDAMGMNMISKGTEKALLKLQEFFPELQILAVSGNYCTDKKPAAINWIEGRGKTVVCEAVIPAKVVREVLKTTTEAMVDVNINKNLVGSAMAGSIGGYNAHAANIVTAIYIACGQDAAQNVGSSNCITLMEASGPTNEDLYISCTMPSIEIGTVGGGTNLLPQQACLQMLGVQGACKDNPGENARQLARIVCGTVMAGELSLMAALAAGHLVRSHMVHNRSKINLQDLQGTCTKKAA
Put plainly: Ratio of HMG-CoA reductase to mevalinate. The procedure, abridged:
(§1)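 Male Wistar rats, six per group, received a 5% cholesterol diet for 1 week plus an oral 20 mg/kg bwt dose given as a suspension in water. The experiment was run three times. Hepatic HMG-CoA reductase activity was determined by the Venugopala Rao method and expressed as the HMG-CoA/mevalonate ratio.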

The target in assay [2] is T1, 3-hydroxy-3-methylglutaryl-coenzyme A reductase (Rattus norvegicus). Put plainly: Percent decrease in HMG-CoA reductase activity in rat. An outline of the steps: as §1
For assay [3], the system named is Rattus norvegicus. Put plainly: Percent decrease in weight of serum cholesterol after treatment with compound at 20 mg/kg dose for seven days. It counts as functional. An outline of the steps: (§2)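 Male Wistar rats, six per group, were fed a 5% cholesterol diet for 1 week. They were dosed orally at the same time with 20 mg/kg bwt as a suspension in water, and the experiment was run three times. Serum and liver cholesterol were measured by the Zlatkis method, and liver triglyceride by the Van Handel–Zilversmit method, on about 1 g of saline-washed tissue.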

For assay [4], the system named is Rattus norvegicus. Put plainly: Percent decrease in weight of triglyceride in liver wet tissue after treatment with compound at 20 mg/kg dose for seven days. It counts as functional. An outline of the steps: as §2
Assay [5] deals with Rattus norvegicus. Put plainly: Alanine transferase (GPT) enzyme level in serum upon single dose administration was determined as measure of hepatotoxicity; Normal range = 18-30 IU. It counts as functional. The procedure, abridged: (§3)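 Oral dosing of the compounds as aqueous suspensions, given either as a single dose or as five doses. Hepatotoxicity was assessed from serum alanine transferase and aspartate transferase (IU) and alkaline phosphatase (KA units). Each marker was set against the normal ranges listed.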

In assay [6] the test system is Rattus norvegicus. Put plainly: Alkaline phosphatase enzyme level in serum upon single dose administration was determined as measure of hepatotoxicity; Normal range = 14-32 KA units. It counts as functional. An outline of the steps: as §3
Assay [7] concerns Rattus norvegicus. Put plainly: Alanine transferase (GPT) enzyme level in serum upon administration of five doses was determined as measure of hepatotoxicity; Normal range = 18-30 IU. It counts as functional. An outline of the steps: as §3
In assay [8] the test system is Rattus norvegicus. Put plainly: Aspartate transferase (GOT) enzyme level in serum upon single dose administration was determined as measure of hepatotoxicity; Normal range = 46-81 IU. It counts as functional. An outline of the steps:
as §3

Assay [9] concerns Rattus norvegicus. Put plainly: Weight of serum cholesterol after treatment with compound at 20 mg/kg dose for seven days. It counts as functional. The procedure, abridged: (§4)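 Male Wistar rats, six per group, were fed a 5% cholesterol diet for one week while receiving compound at 20 mg/kgbwt orally as a suspension in water. Serum was separated, and about 1 g of liver, washed in ice-cold 0.85% NaCl, was taken for lipids. Cholesterol was measured by the Zlatkis method and liver triglyceride by the Van Handel–Zilversmit method. The run was repeated three times; values are mean ± SE.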

In assay [10] the test system is Rattus norvegicus. Put plainly: Weight of cholesterol in liver wet tissue after treatment with compound at 20 mg/kg dose for seven days. It counts as functional. An outline of the steps: as §4
In assay [11] the test system is Rattus norvegicus. Put plainly: Weight of triglyceride in liver wet tissue after treatment with compound at 20 mg/kg dose for seven days. It counts as functional. The procedure, abridged: as §4
For assay [12], the system named is Rattus norvegicus. Put plainly: Percent decrease in weight of cholesterol in liver wet tissue after treatment with compound at 20 mg/kg dose for seven days. It counts as functional. An outline of the steps: as §2
Assay [13] has as its system Rattus norvegicus. Put plainly: Creatinine level in serum upon single dose administration was determined as measure of nephrotoxicity; Normal range = 0.20-0.80 mg/dL. It counts as functional, organism-based. The procedure, abridged:
(§5)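 Nephrotoxicity was assessed after a single dose of compound by measuring serum blood urea nitrogen and creatinine in mg/dL by cited methods. Values are mean ± SE against a normal range.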

The subject of assay [14] is Rattus norvegicus. Put plainly: Creatinine level in serum upon administration of five doses was determined as measure of nephrotoxicity; Normal range = 0.20-0.80 mg/dL. It counts as functional, organism-based. The procedure, abridged:
(§6)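 Nephrotoxicity was assessed after five doses of compound by measuring serum blood urea nitrogen and creatinine in mg/dL by cited methods. Values are mean ± SE against a normal range.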

In assay [15] the test system is Rattus norvegicus. Put plainly: Blood urea nitrogen level in serum upon single dose administration was determined as measure of nephrotoxicity; Normal range = 5-29 mg/dL. It counts as functional, organism-based. The procedure, abridged:
as §5

Assay [16] relates to Rattus norvegicus. Put plainly: Blood urea nitrogen level in serum upon administration of five doses was determined as measure of nephrotoxicity; Normal range = 5-29 mg/dL. It counts as functional, organism-based. The procedure, abridged: as §6
Assay [17] concerns Rattus norvegicus. Put plainly: Alkaline phosphatase enzyme level in serum upon administration of five doses was determined as measure of hepatotoxicity; Normal range = 14-32 KA units. It counts as functional. An outline of the steps: as §3
In assay [18] the test system is Rattus norvegicus. Put plainly: Aspartate transferase (GOT) enzyme level in serum upon administration of five doses was determined as measure of hepatotoxicity; Normal range = 46-81 IU. It counts as functional. An outline of the steps: as §3
Assay [19] deals with Rattus norvegicus. Put plainly: Alkaline phosphatase enzyme level upon single dose administration was determined as measure of hepatotoxicity; Normal range = 14-32 KA units. It counts as functional. An outline of the steps: as §3

For the compound `Nc1ccc(/C=C/CSSC/C=C/c2ccc(N)cc2)cc1`, the Ratio in assay [1] came to 1.74. Besides, the Decrease in assay [2] came out at 7.5%; in the assay on Rattus norvegicus [3] it was 5.5%; in the assay on Rattus norvegicus [4] it was 6.71%; in the assay with Rattus norvegicus [12] it was 3.13%. Further, the Activity in the assay with Rattus norvegicus [5] came to 26.5 IU; in the assay with Rattus norvegicus [6] it was 40.6 KA Units; with Rattus norvegicus [7] it was 21 IU; in the assay with Rattus norvegicus [8], 51.5 IU; with Rattus norvegicus [17] it was 46.9 KA Units; in the assay on Rattus norvegicus [18] it was 37 IU. In addition, the Weight amounted to 59.76 mg/dL in the assay with Rattus norvegicus [9], 4.81 mg/g in the assay on Rattus norvegicus [10] and 14.6 mg/g with Rattus norvegicus [11]. Further, the Level in the assay on Rattus norvegicus [13] was found to be 0.55 mg/dL; with Rattus norvegicus [14], 0.84 mg/dL; in the assay with Rattus norvegicus [15], 13 mg/dL; with Rattus norvegicus [16] it was 14.6 mg/dL.
For the compound `O=C(O)c1ccc(/C=C/CSSC/C=C/c2ccc(C(=O)O)cc2)cc1`, in assay [1], the Ratio stood at 2.02. The Decrease came out at 24.2% in assay [2], 7.01% in the assay with Rattus norvegicus [3], 8.28% with Rattus norvegicus [4] and 13.3% in the assay on Rattus norvegicus [12]. Besides, the Activity with Rattus norvegicus [5] is 25 IU; in the assay with Rattus norvegicus [6], 31 KA Units; in the assay with Rattus norvegicus [7], 28 IU; with Rattus norvegicus [8], 53 IU; in the assay on Rattus norvegicus [17], 32.8 KA Units; with Rattus norvegicus [18], 56 IU. The Weight in the assay with Rattus norvegicus [9] came out at 58.82 mg/dL; in the assay with Rattus norvegicus [10] it was 4.3 mg/g; in the assay on Rattus norvegicus [11] it was 14.3 mg/g. The Level with Rattus norvegicus [13] stood at 0.61 mg/dL; with Rattus norvegicus [14], 0.7 mg/dL; in the assay with Rattus norvegicus [15] it was 20.2 mg/dL; in the assay with Rattus norvegicus [16], 17.4 mg/dL.
As for `CC[C@H](C)C(=O)O[C@H]1C[C@@H](C)C=C2C=C[C@H](C)[C@H](CC[C@@H]3C[C@@H](O)CC(=O)O3)[C@H]21` [LOVASTATIN], the Ratio in assay [1] came to 2.2. Moreover, the Decrease in assay [2] turned out to be 35.4%; in the assay on Rattus norvegicus [3], 31.2%; with Rattus norvegicus [4], 36.91%; in the assay on Rattus norvegicus [12] it was 42.3%. For the same compound, the Weight worked out at 43.5 mg/dL in the assay on Rattus norvegicus [9], 2.84 mg/g in the assay on Rattus norvegicus [10] and 9.86 mg/g in the assay on Rattus norvegicus [11].
For the compound `O=[N+]([O-])c1ccc(/C=C/CSSC/C=C/c2ccc([N+](=O)[O-])cc2)cc1`, the Ratio in [1] came to 2.53. The Decrease in assay [2] was found to be 55.7%; with Rattus norvegicus [3], 30.2%; in the assay on Rattus norvegicus [4], 9.21%; in the assay on Rattus norvegicus [12] it was 36.5%. In addition, the Activity in the assay with Rattus norvegicus [5] amounted to 21 IU; with Rattus norvegicus [6], 29.5 KA Units; in the assay with Rattus norvegicus [7], 15.5 IU; with Rattus norvegicus [8] it was 51 IU; in the assay on Rattus norvegicus [17], 48 KA Units; in the assay on Rattus norvegicus [18] it was 49 IU. Moreover, the values for the Weight in the assay on Rattus norvegicus [9], in the assay with Rattus norvegicus [10] and in the assay on Rattus norvegicus [11] were 44.15 mg/dL, 3.15 mg/g and 14.8 mg/g, respectively. Also, the Level in the assay with Rattus norvegicus [13] is 0.4 mg/dL; in the assay on Rattus norvegicus [14], 0.8 mg/dL; with Rattus norvegicus [15] it was 7.65 mg/dL; in the assay on Rattus norvegicus [16] it was 6.48 mg/dL.
`C(=C\c1ccccc1)/CSSC/C=C/c1ccccc1`: the Ratio in [1] was 1.72. The Decrease turned out to be 5.9% in [2], 3.63% with Rattus norvegicus [3], 4.9% in the assay on Rattus norvegicus [4] and 2% with Rattus norvegicus [12]. The Activity amounted to 17.5 IU in the assay on Rattus norvegicus [5]; 34 KA Units with Rattus norvegicus [6]; 27 IU in the assay with Rattus norvegicus [7]; 51 IU in the assay with Rattus norvegicus [8]; 33.6 KA Units with Rattus norvegicus [17]; 39 IU with Rattus norvegicus [18]. Also, the Weight was 60.95 mg/dL in the assay on Rattus norvegicus [9], 4.86 mg/g in the assay on Rattus norvegicus [10] and 14.2 mg/g with Rattus norvegicus [11]. For the same compound, the Level with Rattus norvegicus [13] stood at 0.58 mg/dL; in the assay on Rattus norvegicus [14] it was 0.57 mg/dL; in the assay on Rattus norvegicus [15] it was 12.4 mg/dL; with Rattus norvegicus [16], 7.37 mg/dL.
Turning to `COc1ccc(/C=C/CSSC/C=C/c2ccc(OC)cc2)cc1`, in [1], the Ratio was 1.68. Further, the Decrease in assay [2] was found to be 3.69%; in the assay with Rattus norvegicus [3], 2.05%; in the assay with Rattus norvegicus [4], 4.91%; in the assay with Rattus norvegicus [12], 1.2%. The Activity is reported as 26.5 IU in the assay on Rattus norvegicus [5]; 23 IU in the assay on Rattus norvegicus [7]; 49 IU with Rattus norvegicus [8]; 45.6 KA Units in the assay on Rattus norvegicus [19]; 25.2 KA Units in the assay with Rattus norvegicus [17]; 29.5 IU in the assay on Rattus norvegicus [18]. For the same compound, the Weight is 61.95 mg/dL with Rattus norvegicus [9], 4.9 mg/g in the assay on Rattus norvegicus [10] and 14.8 mg/g in the assay on Rattus norvegicus [11]. Besides, the Level in the assay with Rattus norvegicus [13] came to 0.59 mg/dL; with Rattus norvegicus [14], 0.49 mg/dL; in the assay on Rattus norvegicus [15], 7.43 mg/dL; in the assay on Rattus norvegicus [16] it was 8.48 mg/dL.
For the compound `C=CCS[S+]([O-])CC=C` (stereo unspecified) [ALLICIN], the Ratio in [1] came out at 2.07. Besides, the Decrease is 27.6% in [2], 20.5% in the assay on Rattus norvegicus [3], 39.6% in the assay with Rattus norvegicus [4] and 27.6% in the assay with Rattus norvegicus [12]. Also, the Weight in the assay on Rattus norvegicus [9] turned out to be 50.25 mg/dL; in the assay with Rattus norvegicus [10], 3.59 mg/g; in the assay on Rattus norvegicus [11], 9.44 mg/g.
